Source: ChEMBL document CHEMBL3576759, “Antineoplastic agents. 599. Total synthesis of dolastatin 16” (2015)
Converted amounts (≈) assume the structure as drawn.

Tests used:
DU-145 [1] = assay: Growth inhibition of human DU145 cells using DMSO as solvent after 48 hrs by sulforhodamine B assay; assay type: functional
Method in brief: (§1)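 NCI-standard SRB protocol. Cells in RPMI1640 with 5% fetal bovine serum were seeded in 96-well plates and held 24 h before serial compound dilutions were added. After 48 h, cells were fixed with trichloroacetic acid, stained with sulforhodamine B and read by optical density. GI50 is the concentration giving 50% reduction in net protein increase.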

[2] = Growth inhibition of human KM20L2 cells using DMSO as solvent after 48 hrs by sulforhodamine B assay; assay type: functional, KM-20L2; method in brief: as §1
SF-268 [3] = assay: Growth inhibition of human SF268 cells using DMSO as solvent after 48 hrs by sulforhodamine B assay; assay type: functional; method in brief: as §1
NCI-H460 [4] = assay: Growth inhibition of human NCI-H460 cells using DMSO as solvent after 48 hrs by sulforhodamine B assay; assay type: functional; method in brief: as §1
MCF7 [5] = assay: Growth inhibition of human MCF7 cells using DMSO as solvent after 48 hrs by sulforhodamine B assay; assay type: functional; method in brief: as §1
[6] = Growth inhibition of human BxPC3 cells using DMSO as solvent after 48 hrs by sulforhodamine B assay; assay type: functional, BXPC-3; method in brief: as §1
[7] = Growth inhibition of human BxPC3 cells using MeOH as solvent after 48 hrs by sulforhodamine B assay; assay type: functional; settings: BXPC-3, 48 h; method in brief: as §1
NCI-H460 [8] = assay: Growth inhibition of human NCI-H460 cells using MeOH as solvent after 48 hrs by sulforhodamine B assay; assay type: functional; settings: NCI-H460, 48 h; method in brief: as §1
MCF7 [9] = assay: Growth inhibition of human MCF7 cells using MeOH as solvent after 48 hrs by sulforhodamine B assay; assay type: functional; settings: MCF7, 48 h; method in brief: as §1
[10] = Growth inhibition of human KM20L2 cells using MeOH as solvent after 48 hrs by sulforhodamine B assay; assay type: functional; settings: KM-20L2, 48 h; method in brief: as §1
DU-145 [11] = assay: Growth inhibition of human DU145 cells using MeOH as solvent after 48 hrs by sulforhodamine B assay; assay type: functional; settings: DU-145, 48 h; method in brief: as §1
SF-268 [12] = assay: Growth inhibition of human SF268 cells using MeOH as solvent after 48 hrs by sulforhodamine B assay; assay type: functional; settings: SF-268, 48 h; method in brief: as §1

| GI50 (DU-145 [1]) [µg/mL] | GI50 (NCI-H460 [4]) [µg/mL] | GI50 (MCF7 [5]) [µg/mL] | GI50 (NCI-H460 [8]) [µg/mL] | GI50 (MCF7 [9]) [µg/mL] | GI50 (DU-145 [11]) [µg/mL] | Compound | GI50 [2] [µg/mL] | GI50 (SF-268 [3]) [µg/mL] | GI50 [6] [µg/mL] | GI50 [7] [µg/mL] | GI50 [10] [µg/mL] | GI50 (SF-268 [12]) [µg/mL] |
| --- | --- | --- | --- | --- | --- | --- | --- | --- | --- | --- | --- | --- |
| 0.009 (≈ 0.0102 µM) | 0.27 (≈ 0.307 µM) | 0.027 (≈ 0.0307 µM) | – | – | – | CC(C)[C@H]1NC(=O)[C@@H]2CCCN2C(=O)[C@H]([C@H](C)Cc2ccccc2)NC(=O)[C@@H]2CCCN2C(=O)[C@@H](C(C)C)N(C)C(=O)[C@@H](C(C)C)OC(=O)[C@@H]2CCCN2C(=O)[C@H](C)OC(=O)[C@@H]1C (stereo in doubt) | 0.013 (≈ 0.0148 µM) | 0.016 (≈ 0.0182 µM) | 0.05 (≈ 0.0569 µM) | – | – | – |
| >10 | >10 | >10 | > 10 | > 10 | > 10 | CC(C)[C@H]1NC(=O)[C@@H]2CCCN2C(=O)[C@H]([C@H](C)Cc2ccccc2)NC(=O)[C@@H]2CCCN2C(=O)[C@@H](C(C)C)N(C)C(=O)[C@@H](C(C)C)OC(=O)[C@@H]2CCCN2C(=O)[C@H](C)OC(=O)[C@@H]1C (stereo in doubt; 1) | >10 | >10 | >10 | > 10 | > 10 | > 10 |
